According to ChEMBL document CHEMBL1165950, “Design and synthesis of new potent anticancer pyrazoles with high FLT3 kinase inhibitory selectivity” (Bioorg Med Chem, 2010):

Columns and labels:
Format in all cases: functional
SF-539 = test: Cytotoxicity against human SF539 cells assessed as cell growth at 10 uM; details: read-out: Activity
Outline: (§1)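 NCI-60 screen: cells grown in RPMI 1640 with 5% FBS and 2 mM L-glutamine, plated at 5000–40,000 cells/well according to doubling time, and preincubated 24 h at 37 °C, 5% CO2. The single 10 µM dose (DMSO stock) was added, then incubated 48 h. Cells were TCA-fixed and stained with 0.4% SRB, read at 515 nm, and growth % calculated against time-zero and control plates.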

SNB-19 = test: Cytotoxicity against human SNB19 cells assessed as cell growth at 10 uM; details: read-out: Activity; outline: as §1
SNB-75 = test: Cytotoxicity against human SNB75 cells assessed as cell growth at 10 uM; details: read-out: Activity; outline: as §1
U-251 = test: Cytotoxicity against human U251 cells assessed as cell growth at 10 uM; details: read-out: Activity; outline: as §1
LOX IMVI = test: Cytotoxicity against human LOXIMVI cells assessed as cell growth at 10 uM; details: read-out: Activity; outline: as §1
Malme-3M = test: Cytotoxicity against human MALME-3M cells assessed as cell growth at 10 uM; details: read-out: Activity; outline: as §1
M14 = test: Cytotoxicity against human M14 cells assessed as cell growth at 10 uM; details: read-out: Activity; outline: as §1
MDA-MB-435 = test: Cytotoxicity against human MDA-MB-435 cells assessed as cell growth at 10 uM; details: read-out: Activity; outline: as §1
SK-MEL-2 = test: Cytotoxicity against human SK-MEL-2 cells assessed as cell growth at 10 uM; details: read-out: Activity; outline: as §1
SK-MEL-28 = test: Cytotoxicity against human SK-MEL-28 cells assessed as cell growth at 10 uM; details: read-out: Activity; outline: as §1
SK-MEL-5 = test: Cytotoxicity against human SK-MEL-5 cells assessed as cell growth at 10 uM; details: read-out: Activity; outline: as §1
UACC-257 = test: Cytotoxicity against human UACC257 cells assessed as cell growth at 10 uM; details: read-out: Activity; outline: as §1
UACC-62 = test: Cytotoxicity against human UACC62 cells assessed as cell growth at 10 uM; details: read-out: Activity; outline: as §1
IGROV-1 = test: Cytotoxicity against human IGROV1 cells assessed as cell growth at 10 uM; details: read-out: Activity
Outline: (§2)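 Single-dose NCI-60 screen at 10 µM. Cells were grown in RPMI 1640 with 5% FBS and 2 mM L-glutamine, then treated for 48 h at 37 °C. Protein was measured by SRB staining with absorbance at 515 nm. Percentage growth was recorded, and inhibition percentage was calculated as 100 minus growth percentage.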

OVCAR-3 = test: Cytotoxicity against human OVCAR-3 cells assessed as cell growth at 10 uM; details: read-out: Activity; outline: as §1
OVCAR-4 = test: Cytotoxicity against human OVCAR4 cells assessed as cell growth at 10 uM; details: read-out: Activity; outline: as §1
OVCAR-5 = test: Cytotoxicity against human OVCAR5 cells assessed as cell growth at 10 uM; details: read-out: Activity; outline: as §1
OVCAR-8 = test: Cytotoxicity against human OVCAR8 cells assessed as cell growth at 10 uM; details: read-out: Activity; outline: as §1
NCI/ADR-RES = test: Cytotoxicity against human NCI/ADR-RES cells assessed as cell growth at 10 uM; details: read-out: Activity; outline: as §1
SK-OV-3 = test: Cytotoxicity against human SKOV3 cells assessed as cell growth at 10 uM; details: read-out: Activity; outline: as §1
786-0 = test: Cytotoxicity against human 786-0 cells assessed as cell growth at 10 uM; details: read-out: Activity; outline: as §2
A498 = test: Cytotoxicity against human A498 cells assessed as cell growth at 10 uM; details: read-out: Activity; outline: as §2
ACHN = test: Cytotoxicity against human ACHN cells assessed as cell growth at 10 uM; details: read-out: Activity; outline: as §2
CAKI-1 = test: Cytotoxicity against human Caki1 cells assessed as cell growth at 10 uM; details: read-out: Activity; outline: as §2
RXF 393 = test: Cytotoxicity against human RXF393 cells assessed as cell growth at 10 uM; details: read-out: Activity; outline: as §1
SN12C = test: Cytotoxicity against human SN12C cells assessed as cell growth at 10 uM; details: read-out: Activity; outline: as §1
TK-10 = test: Cytotoxicity against human TK10 cells assessed as cell growth at 10 uM; details: read-out: Activity; outline: as §1
UO-31 = test: Cytotoxicity against human UO31 cells assessed as cell growth at 10 uM; details: read-out: Activity; outline: as §1
PC-3 = test: Cytotoxicity against human PC3 cells assessed as cell growth at 10 uM; details: read-out: Activity; outline: as §1
DU-145 = test: Cytotoxicity against human DU145 cells assessed as cell growth at 10 uM; details: read-out: Activity; outline: as §2
MCF7 = test: Cytotoxicity against human MCF7 cells assessed as cell growth at 10 uM; details: read-out: Activity; outline: as §1
MDA-MB-231 = test: Cytotoxicity against human MDA-MB-231 cells assessed as cell growth at 10 uM; details: read-out: Activity; outline: as §1
[1] = Cytotoxicity against human Hs 578T cells assessed as cell growth at 10 uM; details: read-out: Activity; outline: as §2
BT-549 = test: Cytotoxicity against human BT549 cells assessed as cell growth at 10 uM; details: read-out: Activity; outline: as §2
T47D = test: Cytotoxicity against human T47D cells assessed as cell growth at 10 uM; details: read-out: Activity; outline: as §1
MDA-MB-468 = test: Cytotoxicity against human MDA-MB-468 cells assessed as cell growth at 10 uM; details: read-out: Activity; outline: as §1
[2] = Growth inhibition of human NCI60 cells at 10 uM after 48 hrs by sulforhodamine B assay relative to control; details: NCI60, 48 h, read-out: GI
Outline: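 Single-dose NCI screen at 10 µM across the 60-line panel, 48 h exposure at 37 °C after a 24 h preincubation. Adherent cells were fixed with cold TCA and stained with 0.4% SRB, and absorbance was read at 515 nm. Inhibition % was taken as 100 minus growth %, and the mean across all lines was reported.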

CCRF-CEM = test: Cytotoxicity against human CCRF-CEM cells assessed as cell growth at 10 uM; details: read-out: Activity; outline: as §2
HL-60(TB) = test: Cytotoxicity against human HL-60(TB) cells assessed as cell growth at 10 uM; details: read-out: Activity
Outline: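 NCI 60-cell panel screen at a single concentration of 10 µM. Cells are grown in RPMI 1640 with 5% FBS and 2 mM L-glutamine and read by SRB protein staining at 515 nm. Percent growth is measured relative to time-zero and untreated controls; inhibition % is 100 minus growth %.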

K562 = test: Cytotoxicity against human K562 cells assessed as cell growth at 10 uM; details: read-out: Activity; outline: as §2
MOLT-4 = test: Cytotoxicity against human MOLT4 cells assessed as cell growth at 10 uM; details: read-out: Activity; outline: as §1
[3] = Cytotoxicity against human […] cells assessed as cell growth at 10 uM; details: read-out: Activity; outline: as §1
SR = test: Cytotoxicity against human SR cells assessed as cell growth at 10 uM; details: read-out: Activity; outline: as §1
A549 = test: Cytotoxicity against human A549 cells assessed as cell growth at 10 uM; details: read-out: Activity; outline: as §2
EKVX = test: Cytotoxicity against human EKVX cells assessed as cell growth at 10 uM; details: read-out: Activity; outline: as §2
HOP-62 = test: Cytotoxicity against human HOP62 cells assessed as cell growth at 10 uM; details: read-out: Activity; outline: as §2
HOP-92 = test: Cytotoxicity against human HOP92 cells assessed as cell growth at 10 uM; details: read-out: Activity; outline: as §2
NCI-H226 = test: Cytotoxicity against human NCI-H226 cells assessed as cell growth at 10 uM; details: read-out: Activity; outline: as §1
NCI-H23 = test: Cytotoxicity against human NCI-H23 cells assessed as cell growth at 10 uM; details: read-out: Activity; outline: as §1
NCI-H322M = test: Cytotoxicity against human NCI-H322M cells assessed as cell growth at 10 uM; details: read-out: Activity; outline: as §1
NCI-H460 = test: Cytotoxicity against human NCI-H460 cells assessed as cell growth at 10 uM; details: read-out: Activity; outline: as §1
NCI-H522 = test: Cytotoxicity against human NCI-H522 cells assessed as cell growth at 10 uM; details: read-out: Activity; outline: as §1
COLO 205 = test: Cytotoxicity against human COLO205 cells assessed as cell growth at 10 uM; details: read-out: Activity; outline: as §2
HCC 2998 = test: Cytotoxicity against human HCC2998 cells assessed as cell growth at 10 uM; details: read-out: Activity; outline: as §2
HCT-116 = test: Cytotoxicity against human HCT116 cells assessed as cell growth at 10 uM; details: read-out: Activity; outline: as §2
HCT-15 = test: Cytotoxicity against human HCT15 cells assessed as cell growth at 10 uM; details: read-out: Activity; outline: as §2
HT-29 = test: Cytotoxicity against human HT-29 cells assessed as cell growth at 10 uM; details: read-out: Activity; outline: as §2
KM12 = test: Cytotoxicity against human KM12 cells assessed as cell growth at 10 uM; details: read-out: Activity; outline: as §1
SW-620 = test: Cytotoxicity against human SW620 cells assessed as cell growth at 10 uM; details: read-out: Activity; outline: as §1
SF-268 = test: Cytotoxicity against human SF268 cells assessed as cell growth at 10 uM; details: read-out: Activity; outline: as §1
SF-295 = test: Cytotoxicity against human SF295 cells assessed as cell growth at 10 uM; details: read-out: Activity; outline: as §1

## COc1cc(C)cc(-c2nn(CC#N)cc2-c2ccnc(-c3ccc(C#N)cc3)c2)c1
SF-539
  growth at 10 µM: 89.1%
SNB-19
  growth at 10 µM: 79.1%
SNB-75
  growth at 10 µM: 57.4%
U-251
  growth at 10 µM: 91.2%
LOX IMVI
  growth at 10 µM: 80.7%
Malme-3M
  growth at 10 µM: 111%
M14
  growth at 10 µM: 104%
MDA-MB-435
  growth at 10 µM: 102%
SK-MEL-2
  growth at 10 µM: 89.9%
SK-MEL-28
  growth at 10 µM: 104%
SK-MEL-5
  growth at 10 µM: 63.4%
UACC-257
  growth at 10 µM: 89.8%
UACC-62
  growth at 10 µM: 59.4%
IGROV-1
  growth at 10 µM: 90.9%
OVCAR-3
  growth at 10 µM: 102%
OVCAR-4
  growth at 10 µM: 76.2%
OVCAR-5
  growth at 10 µM: 97.9%
OVCAR-8
  growth at 10 µM: 84.2%
NCI/ADR-RES
  growth at 10 µM: 76.8%
SK-OV-3
  growth at 10 µM: 90.3%
786-0
  growth at 10 µM: 96.5%
A498
  growth at 10 µM: 82.2%
ACHN
  growth at 10 µM: 81.4%
CAKI-1
  growth at 10 µM: 82.2%
RXF 393
  growth at 10 µM: 76.5%
SN12C
  growth at 10 µM: 85.1%
TK-10
  growth at 10 µM: 84.7%
UO-31
  growth at 10 µM: 64.2%
PC-3
  growth at 10 µM: 85.9%
DU-145
  growth at 10 µM: 109%
MCF7
  growth at 10 µM: 43.3%
MDA-MB-231
  growth at 10 µM: 80.8%
[1]
  growth at 10 µM: 93.4%
BT-549
  growth at 10 µM: 99.3%
T47D
  growth at 10 µM: 37.6%
MDA-MB-468
  growth at 10 µM: 42.9%
[2]
  inhibition of growth at 10 µM: 14.4%
CCRF-CEM
  growth at 10 µM: 85.6%
HL-60(TB)
  growth at 10 µM: 93.6%
K562
  growth at 10 µM: 82%
MOLT-4
  growth at 10 µM: 71.8%
[3]
  growth at 10 µM: 89.7%
SR
  growth at 10 µM: 106%
A549
  growth at 10 µM: 83.6%
EKVX
  growth at 10 µM: 92%
HOP-62
  growth at 10 µM: 96.5%
HOP-92
  growth at 10 µM: 75.3%
NCI-H226
  growth at 10 µM: 78.8%
NCI-H23
  growth at 10 µM: 83.1%
NCI-H322M
  growth at 10 µM: 91.3%
NCI-H460
  growth at 10 µM: 104%
NCI-H522
  growth at 10 µM: 70.4%
COLO 205
  growth at 10 µM: 95.8%
HCC 2998
  growth at 10 µM: 89.3%
HCT-116
  growth at 10 µM: 80.3%
HCT-15
  growth at 10 µM: 75.9%
HT-29
  growth at 10 µM: 85.2%
KM12
  growth at 10 µM: 102%
SW-620
  growth at 10 µM: 101%
SF-268
  growth at 10 µM: 106%
SF-295
  growth at 10 µM: 102%
